Results collected from several papers.
Target: Cytochrome P450 2D6 (CYP2D6, Homo sapiens, UniProt P10635)
Observed: enzyme activity
Action: inhibitor

| Structure (SMILES) | assay | test system | setting | IC50 |
| --- | --- | --- | --- | --- |
| Cc1coc([C@H]2C[C@H]3[C@@H](CF)SC(N)=N[C@@]3(c3ccc(F)cc3F)CO2)n1 | – | human, liver microsomes | pH 7.4 | > 30 µM |
| Nc1nc(N)c2nc(C(=O)NCc3cccc(C(F)(F)F)c3)cnc2n1 | luciferase | – | – | 0.251 µM |
| Fc1ccc(Nc2c(-c3ccccn3)nc3ccc(C4CC4)cn23)cc1 | – | – | – | 1.5 µM |
| COc1ccc2c(Cc3ccccc3F)c3[n+](cc2c1OC)CCc1cc2c(cc1-3)OCO2 | – | – | – | 0.2 µM |
| N#C[C@H](C[C@@H]1CCCNC1=O)NC(=O)[C@H](CC1CC1)NC(=O)c1cc2cccc(Cl)c2[nH]1 | – | human, liver microsomes | – | 50.7 µM |
| O=c1c(O)c(-c2ccc(O)c(O)c2)oc2cc(O)cc(O)c12 | fluorescence | – | pH 7.4 | 0.65 µM |
| Nc1nc(N)c2nc(CNc3ccc(C(=O)NCCc4ccccc4)cc3)cnc2n1 | luciferase | – | – | 10.5 µM |
| Cc1ccc2nc(-c3ccccc3)c(CNc3ccc(F)cc3)n2c1 | – | – | – | 2.3 µM |
| C=CC(=O)Nc1cc(Nc2nccc(Nc3cc(Cl)c(F)cc3C(C)(C)O)n2)c(OC)cc1N1CC[C@@H](N(C)C)C1 | – | human, liver microsomes | – | 6.3 µM |
| COc1ccc2c(Cc3ccccc3F)c3n(c(=O)c2c1OC)CCc1cc2c(cc1-3)OCO2 | – | – | – | > 10 µM |
| C[C@H]1CN(c2n[nH]c3nc(N[C@H]4CC[C@H](NS(=O)(=O)CCC(F)(F)F)CC4)ncc23)CCO1 | – | – | – | > 100 µM |
| Cc1cc([C@H]2C[C@H]3[C@@H](CF)SC(N)=N[C@@]3(c3ccc(F)cc3F)CO2)on1 | – | human, liver microsomes | pH 7.4 | > 30 µM |
